Screening results: PubChem, several laboratories
PABP1 MLLE inh = inhibitors of microRNA-mediated deadenylation, human PABP1 MLLE binding. P11940. inhibition, % at 20 µM. AID 588489. GST-MLLE / FITC-PAM2 fluorescence polarization. actives 0.36% (n = 360,000); in the data active = inhibition above about 35%, passing the limit was not always enough;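 note: plate controls were DMSO wells with GST-MLLE for no effect and wells lacking GST-MLLE protein for full effect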
IMP-1 inhibitor = inhibitors of Pseudomonas aeruginosa IMP-1 metallo-beta-lactamase; inhibition, % at 5.6 µM; purified IMP-1, nitrocefin hydrolysis, epi-absorbance fluorescence; actives 0.45% (n = 290,000);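 active = inhibition above the mean plus 3 SD of all compounds in the same screening run, cut at about 4.5% in these data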;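 note: 0% = IMP-1 with DMSO and 100% = DMSO wells lacking enzyme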
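System – purified recombinant IMP-1 beta-lactamase · Input – IMP-1 dispensed at 0.2 nM · Timing – 15 min preincubation plus 25 min reaction at 25 °C · Signal – Epi-absorbance fluorescence, 480 nm excitation, 530 nm emission · Measure – percent IMP-1 inhibition derived from blank-referenced optical density · Controls – Enzyme-plus-DMSO low control, enzyme-free DMSO high control · Replication – singlicate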
VIM-2 inhibitor = inhibitors of Pseudomonas aeruginosa VIM-2 metallo-beta-lactamase; purified VIM-2, nitrocefin hydrolysis, epi-absorbance fluorescence; inhibition, % at 5.6 µM; actives 0.89% (n = 290,000); AID 1527;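 active = inhibition above the mean of all tested compounds plus 3 SD, cutoff set per screening run, cut at about 7.5% in these data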;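 note: red hydrolysis product quenches plate fluorescence so inhibitors raise well fluorescence; 0% = enzyme with DMSO and 100% = DMSO without enzyme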
PABP polyA inh = PABP-poly(A) binding inhibition | PABP-poly(A) RNA binding, fluorescence polarization | actives 1% (n = 290,000) | calls only at 35 µM | P11940;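 note: calls also rest on retests at 20 µM and on dose response follow-up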
eIF4H FP inh = inhibitors of RNA binding by human eIF4H; Q15056; eIF4H fluorescence polarization binding assay; inhibition, % at 35 µM; actives 0.94% (n = 290,000); AID 2012;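 note: calls also rest on retests at 20 µM and on dose response follow-up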
Active calls of the source: *; i = inactive; ? = inconclusive; . = not tested or not shown; + = active, no number. Only some compounds are listed: those with a hit (about 2.2% of all), similar ones and a draw of the others. Unless noted, the rule behind the calls is not given here.

SMILES	PABP1 MLLE inh	IMP-1 inhibitor	VIM-2 inhibitor	PABP polyA inh	eIF4H FP inh
O=C(c1coc(=O)c(Br)c1)N1CCCc2ccccc21	-18	-3	-3	+	67*
Cc1cnc(C(=O)OC(C)C(=O)NCc2ccccc2)cn1 (stereo unspecified)	7	.	.	.	.
C/C=C/c1ccc(OCc2cc(=O)n3cc(C)ccc3n2)c(OC)c1	-1	-2	-1	i	1
CC(=O)NCCc1nc2ccccc2n1Cc1cccc(C)c1	2	-2	-2	i	-2
Fc1ccc(NCc2cccnc2)cc1F	48*	-3	-1	?	?
Cc1ccnc(N2C(=O)c3cccc4c([N+](=O)[O-])ccc(c34)C2=O)c1	63*	1	-2	+	77*
CC(=O)c1ccc(NC(=O)Cn2cnc(S(=O)(=O)N3CCc4ccccc43)c2)cc1	-7	-2	-3	i	-4
Cc1ccccc1-c1nnc2c3ccccc3c(C)nn12	-11	-2	0	?	-8
C=CCN=c1scc(-c2ccco2)n1/N=C/c1ccc(O)c(O)c1O	11	-1	-4	+	92*
Cc1ccc(N(CC(=O)NCc2ccc(F)cc2)S(=O)(=O)c2cccs2)cc1	3	-1	-3	i	-2
CC1(OC(=O)CCc2ccccc2)C(=O)C=C2C=C(c3ccc(C#N)cc3)N(C3CCCC3)C=C2C1=O (stereo unspecified)	34	.	.	+	59
CCc1ccc(N(CC(=O)N2CCCC2)S(C)(=O)=O)cc1	3	.	.	.	.
C=CCC(NC(C)c1ccccc1)c1ccco1 (stereo unspecified)	-7	8.4*	2	i	2
Cc1cc(C)c(S(=O)(=O)N2CCN(C(=O)c3ccc4c(c3)OCO4)CC2)c(C)c1	-3	-3	-2	i	1
O=C(CN1CCN(c2ccc(F)cc2)CC1)Nc1ccccc1Br	12	-4	-3	i	2
O=CNC1(c2ccccc2)CCCCC1	0	.	.	.	.
CC(C)N1CCC1(C)C(=O)Nc1ccccc1OC(F)F (stereo unspecified)	3	.	.	.	.
CCOc1cccc(C2C(C(=O)c3cccs3)=C(O)C(=O)N2Cc2cccnc2)c1 (stereo unspecified)	8	-2	-1	i	4
CCN(CC(O)CON=C1c2ccccc2-c2ccccc21)S(=O)(=O)c1ccc(C)cc1 (stereo unspecified)	14	-1	-4	+	80*
Cc1ccc(Cl)c2c1=NC(=O)C=2c1[nH]c(=S)[nH]c1O	-1	6.4*	2	i	-18
C[n+]1cc(-c2ccccc2)n2c1CCCCC2	-103	4	-6	+	6
Cc1ccc2nc3c(cc(C(N)=S)c(=N)n3CCCOC(C)C)c(=O)n2c1	1	3	7.9*	?	?
O=S(=O)(O)c1cccc2c(N=Nc3ccc(O)c4ncccc34)cccc12	9	-7	1	+	82*
Cc1nn(CC(=O)N2CCN(c3ccccn3)CC2)c(=O)c2cc3sccc3n12	-6	-1	2	i	11
CCOc1ccccc1CN1CCN(Cc2nc3c(s2)CCCC3)CC1CCO (stereo unspecified)	-5	1	-3	i	-2
SMILES	PABP1 MLLE inh	IMP-1 inhibitor	VIM-2 inhibitor	PABP polyA inh	eIF4H FP inh
Cc1ccc(S(=O)(=O)c2cc3c(=O)n4cccc(C)c4nc3n(Cc3ccco3)c2=N)cc1C	.	.	.	i	24
CC1CCN(C2=NC(=O)/C(=C/c3cn(-c4ccccc4)nc3-c3cccc(S(=O)(=O)N(C)C)c3)S2)CC1	-8	-4	-2	i	-38
CN1CCN(C(=O)C(=O)c2cn(CC(=O)N3CCCCCC3)c3ccccc23)CC1	11	.	.	.	.
Cc1cc(=O)n2[nH]c(-c3ccsc3-n3c(C)ccc3C)cc2n1	-54	1	1	+	75*
O=C(CCCc1ccccc1)Nc1ccccn1	3	-1	-1	+	1
COc1cc(CNC(C)c2ccccc2)cc(Cl)c1OCC(=O)Nc1ccccc1 (stereo unspecified)	3	-2	-1	i	3
CN(C)c1cccc(NC2=CC(=[N+]3CCOCC3)CC(C)(C)C2)c1	-94	-2	-2	+	10
CCOc1ccc(N2C(=O)CC(SCCN)C2=O)cc1 (stereo unspecified)	30	-5	-5	i	0
CN(C)CCNc1nc(Oc2ccccc2)c2sccc2n1	-25	.	.	.	.
CCN(CC)CCCN=C1N[C@@H](c2cccc(C(F)(F)F)c2)C(C(=O)OC)=C(C)N1CC	-141	.	.	.	.
O=C(O)CC/C(=C\c1ccccc1[N+](=O)[O-])c1nc2ccccc2s1	5	-2	8.8*	i	0
Cc1cccc(C)c1NC(=O)CN1C(=O)S/C(=C\c2cccn2-c2cccc(C(=O)O)c2)C1=O	-3	-1	-1	+	80*
O=C1c2ccccc2CC1Sc1nnc(-c2ccncc2)o1 (stereo unspecified)	-9	0	5	+	4.2*
Cc1cccc2c(C(=O)O)c3cccc(C)c3nc12	-7	.	.	.	.
O=C1c2ccccc2S(=O)(=O)N1CC(O)COc1ccc(Br)cc1 (stereo unspecified)	-11	5.3*	0	i	6
CCCCn1c(N)c(N(CCOC)C(=O)COC(=O)COc2cc(C)c(Cl)cc2C(C)C)c(=O)[nH]c1=O	-16	.	.	.	.
COc1ccc(/C=N/Nc2ccc([N+](=O)[O-])cc2)cc1Cn1cc([N+](=O)[O-])cn1	-63	4.6*	-1	i	-9
CCCN1C(=O)S/C(=C\c2ccc(N3CCOCC3)o2)C1=O	22	5.9*	-4	i	?
Cc1cc(-c2onc(C)c2C(=O)N/N=C/c2ccccc2)no1	-5	0	-2	i	-4
CCC1CCCCN1CCCNS(=O)(=O)c1ccc2c(c1)oc(=O)n2C (stereo unspecified)	-6	0	1	+	67
CCOC(=O)N1CCN(CCCc2ccccc2)CC1	11	0	-1	i	6
Cc1cc2c(c(=O)o1)C(c1ccc([N+](=O)[O-])o1)C(C#N)=C(N)O2 (stereo unspecified)	14	-4	-1	+	93*
Cc1cc(=O)oc2c3c(cc(OCC(=O)N4CCC(C(=O)O)CC4)c12)OC(C)(C)CC3	1	-4	0	i	-4
CCCCN1C(=O)C(CC(=O)NC2CCCC2)CC(C(=O)N(C(C)C)C(C)C)=C1C (stereo unspecified)	-10	.	.	.	.
CC1CCCCN1C(=O)Cn1nnc(-c2cccnc2)n1 (stereo unspecified)	49*	0	0	i	?
SMILES	PABP1 MLLE inh	IMP-1 inhibitor	VIM-2 inhibitor	PABP polyA inh	eIF4H FP inh
c1ccc(C2=Nn3c(nnc3-c3ccco3)SC2)cc1	25	0	8.3*	i	-5
Cc1ccc2nc3c(cc(C(=O)NCCN4CCOCC4)c(=N)n3CCCN3CCOCC3)c(=O)n2c1	12	-4	8.9*	i	2
COc1cc(-c2cc(=O)c3c(O)cc(O)cc3o2)ccc1O	-12	-3	0	i	16
CCc1cc(CNC(=O)c2ccc(OC3CCN(CCc4ccccc4)CC3)cc2)on1	6	13*	-2	i	49
O=C(CCCO)N/N=C/c1ccccc1[N+](=O)[O-]	6	-4	0	i	-6
CCCn1c(=N)c(S(=O)(=O)c2ccc(F)cc2)cc2c(=O)n3ccccc3nc21	-5	-4	8.9*	i	0
